This is an account of results in PMC12418302 (Journal of Natural Products, 2025).

For one data set, the system named is zebrafish. The following applies: in vivo; cited from earlier work.
The next data set addresses α-chymotrypsin (Bos taurus, UniProt P00766). The data set is described as follows: Chymotrypsin inhibition assay. Format: biochemical. An outline of the steps:
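α-Chymotrypsin, added as a 10 U/mL solution in kit assay buffer, was preincubated with test compound from a DMSO dilution series (10 μM to 1 nM) for 15 min at room temperature. A reference micropeptin served as positive control. A working reagent of 1% substrate in assay buffer was added, and fluorescence (ex/em 485/530 nm) was read every 30 s for 30 min. IC50 was calculated from the data.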

Data set [1] deals with T1, human neutrophil elastase (Homo sapiens, UniProt P08246).
T1 sequence (P08246 30-267): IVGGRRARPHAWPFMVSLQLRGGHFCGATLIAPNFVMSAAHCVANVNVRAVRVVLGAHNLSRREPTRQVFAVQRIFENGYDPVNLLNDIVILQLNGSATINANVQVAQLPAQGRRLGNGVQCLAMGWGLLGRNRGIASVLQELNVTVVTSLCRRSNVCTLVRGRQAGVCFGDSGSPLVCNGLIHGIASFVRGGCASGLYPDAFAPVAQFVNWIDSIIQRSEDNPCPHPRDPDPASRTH
In words: Neutrophil elastase inhibition assay. In kind it is biochemical. The following applies: dilution series 10 μM to 1 nM; general statement covering both protease assays.

Another data set relates to chymotrypsin. The following applies: read-out: IC50, chymotrypsin inhibition; literature value; cited from earlier work.

pIC50: −log10 of the molar value.

For the compound `CCCCCC(=O)N[C@@H](CC(=O)O)C(=O)N[C@H]1C(=O)N[C@@H](CCCN=C(N)N)C(=O)NC2CCC(O)N(C2=O)[C@@H]([C@H](C)CC)C(=O)N(C)[C@@H](Cc2ccc(O)cc2)C(=O)N[C@@H]([C@@H](C)CC)C(=O)O[C@@H]1C` (some centres unmarked) [micropeptin K139], the “share of the overall mortality attributed to the compound” value in the data set with zebrafish is 52%.
Regarding Micropeptin 982 (L-Ser) [Compound 2], the “chymotrypsin inhibitory activity (in words)” value on α-chymotrypsin (dilution series 10 μM to 1 nM) is “no inhibition was observed”. The “inhibitory activity (in words), neutrophil elastase” value in data set [1] is reported as “lacked any inhibitory activity”.
On to Micropeptin 996 (D-Gln) [Compound 4], for which the “chymotrypsin inhibition (in words)” value at α-chymotrypsin (up to a concentration of 10 μM) was “not active”.
For the compound Microviridin 1777, the pIC50 with chymotrypsin was 7.00.
